Article PMC6013806 (Chemical Science, 2016)

Assays:
[1] = target: Relaxin Family Peptide Receptor 1 (RXFP1), human, stably expressed in HEK-293T cells (human) (UniProt Q9HBX9); experiment: competition binding with Eu3+-labelled H2 relaxin on whole cells
[2] = cited from earlier work
[3] = cited from earlier work; remark: listed apart in the source
[4] = tested on: MMP-2 in rat renal myofibroblasts; experiment: MMP-2 levels by gelatin zymography, rat renal myofibroblasts; assay type: cell-based
Outline: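 Rat renal myofibroblasts were isolated from injured kidneys 3 days after unilateral ureteric obstruction. They were exposed to test compound at 16.8 nM (≃100 ng mL−1) for 72 h, with or without an RXFP1 antagonist (relaxin B-chain Arg13/Arg17→Lys); H2 relaxin was run at equivalent concentration. MMP-2 in media diluted 1:5–1:10 was read by gelatin zymography and densitometry. Three experiments were run in duplicate.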

human RXFP1 [5] = target: T1, human RXFP1 (Homo sapiens, UniProt Q9HBX9); experiment: Competition binding with europium-labelled H2 relaxin in HEK-RXFP1 cells; settings: HEK-293T cells stably expressing RXFP1; compared with B7-33
T1 sequence (Q9HBX9 1-757): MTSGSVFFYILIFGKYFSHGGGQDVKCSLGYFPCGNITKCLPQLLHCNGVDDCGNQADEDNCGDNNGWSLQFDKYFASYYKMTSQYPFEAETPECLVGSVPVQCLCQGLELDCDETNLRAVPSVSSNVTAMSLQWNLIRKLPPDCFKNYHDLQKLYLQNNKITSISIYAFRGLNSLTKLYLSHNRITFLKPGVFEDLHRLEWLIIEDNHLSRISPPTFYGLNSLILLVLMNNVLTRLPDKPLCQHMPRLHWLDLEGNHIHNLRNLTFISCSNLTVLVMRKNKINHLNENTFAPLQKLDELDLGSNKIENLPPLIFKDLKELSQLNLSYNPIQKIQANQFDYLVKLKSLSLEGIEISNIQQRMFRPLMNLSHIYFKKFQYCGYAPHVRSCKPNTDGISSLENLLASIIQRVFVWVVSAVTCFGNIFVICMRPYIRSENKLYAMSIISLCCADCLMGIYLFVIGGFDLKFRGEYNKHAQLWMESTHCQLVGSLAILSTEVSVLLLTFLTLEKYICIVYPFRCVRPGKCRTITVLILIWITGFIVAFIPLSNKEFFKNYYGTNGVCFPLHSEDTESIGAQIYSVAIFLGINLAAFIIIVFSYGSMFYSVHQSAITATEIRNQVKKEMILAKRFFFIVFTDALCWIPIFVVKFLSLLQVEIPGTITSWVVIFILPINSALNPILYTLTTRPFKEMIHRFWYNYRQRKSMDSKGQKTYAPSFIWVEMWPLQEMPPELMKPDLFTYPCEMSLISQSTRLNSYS
Outline: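 Whole-cell competition binding on HEK-293T cells stably transfected with RXFP1. Cells were grown in RPMI 1640 with 10% FCS, penicillin, streptomycin and 2 mM L-glutamine, then plated on poly-L-lysine-coated wells. Eu3+-labelled H2 relaxin was competed by increasing concentrations of unlabelled test peptide. % specific binding was measured in triplicate wells, repeated ≥3 times; one-site fit gave pIC50.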

human RXFP1 [6] = target: T1, human RXFP1; experiment: cAMP reporter gene assay, HEK-293T cells expressing human RXFP1; assay type: cell-based; settings: HEK-293T cells stably expressing RXFP1
Outline: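 HEK-293T cells expressing human RXFP1 were co-transfected with a pCRE β-galactosidase cAMP reporter plasmid and plated. After 24 h they were incubated with increasing concentrations of test peptide in parallel with H2 relaxin. Points were run in triplicate, with ≥3 independent experiments; pEC50 values were derived.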

In the case of “B7-33 (H2 relaxin B-chain-only analogue) (peptide)”, the pKi [1] is reported as 5.54.

In the case of “B1-29: native H2 relaxin B-chain with 29 residues”, the solubility in water [2] is given as “insoluble in water” and the functional activity [3] is given as “functionally inactive”.

For Human gene-2 relaxin (ligand), the pKi [1] was 8.96.

For `Cc1cc(Cn2cnc3c2C[C@@H](C(=O)O)N(C(=O)C(c2ccccc2)c2ccccc2)C3)ccc1N(C)C` [PD123319], the “effect of antagonist alone on basal MMP-2 expression” value ([4]; antagonist alone) was “neither the RXFP1 nor AT2 receptor antagonists alone affected basal MMP-2 expression” and the “effect of antagonist on MMP-promoting effects of B7-33” value ([4]; rat renal myofibroblasts treated with B7-33) was “completely blocked”.

In the case of “AcB7-33: Acetylated B7-33 (Ac-VIKLCGRELVRAQIAICGMSTWSKRSL-NH2; cysteine pairing not given here; UniProt P04090 31-57, looked up, fragment)”, the “binding affinity at HEK-RXFP1 (in words)” value (human RXFP1 [5]) is reported as “no change” and the “cAMP activity at HEK-RXFP1 (in words)” value (human RXFP1 [6]) is reported as “no change”.
